This note sets out measurements from ChEMBL document CHEMBL1155114, “Kadcoccilactones A-J, triterpenoids from Kadsura coccinea” (J Nat Prod, 2008).

Assay [1] relates to K562. The experiment in a line: Cytotoxicity against human K562 cells after 72 hrs by SRB assay. The class given is functional, cell-based. The note with it: K562, 72 h. The essentials:
(§1)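 Human tumor cells seeded in 96-well plates 24 h before treatment, then exposed continuously to a range of compound concentrations for 72 h. Inhibition of cell proliferation read by SRB or MTT staining as named in each line. IC50 derived. Adriamycin (ADR) included as positive control.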
A general note: Sulforhodamine B stains cellular protein and so reports cell mass.

The subject of assay [2] is K562. In words: Cytotoxicity against human K562 cells after 72 hrs by MTT assay. Type of assay: functional, cell-based. The following applies: K562, 72 h. An outline of the steps:
as §1
(Tetrazolium dyes change colour on reduction, which living cells bring about.)

In assay [3] the test system is Bel-7402. The experiment in a line: Cytotoxicity against human Bel7402 cells after 72 hrs by SRB assay. The class given is functional, cell-based. The following applies: Bel-7402, 72 h. An outline of the steps:
as §1

For assay [4], the system named is Bel-7402. In words: Cytotoxicity against human Bel7402 cells after 72 hrs by MTT assay. The note with it: Bel-7402, 72 h. Type of assay: functional, cell-based. An outline of the steps: as §1
Assay [5] relates to A549. In words: Cytotoxicity against human A549 cells after 72 hrs by SRB assay. Type of assay: functional. The essentials: as §1
Assay [6] concerns A549. The experiment in a line: Cytotoxicity against human A549 cells after 72 hrs by MTT assay. The class given is functional, cell-based. The note with it: A549, 72 h. An outline of the steps: as §1

In brackets after ≈: the same amount, converted by molar mass. Bounds are passed on as bounds.

On to `CC1=CC[C@@H]([C@@H](C)[C@@H]2CC[C@]3(O)[C@@H]4CC[C@H]5C(C)(C)O[C@@H]6CC(=O)O[C@@]65C[C@@]4(O)CC[C@]23C)OC1=O` [KADCOCCILACTONE B], for which the 50% inhibitory concentration (IC50) with K562 [1], with K562 [2], with Bel-7402 [3], in the assay on Bel-7402 [4] and with A549 [6] was more than 100 µg/mL each time. In addition, in the assay on A549 [5], the IC was more than 100 µg/mL.
As to `CC1=CC[C@@H]([C@@H](C)[C@]2(O)CC[C@@]3(C)[C@@H]4CC[C@H]5C(C)(C)O[C@@H]6CC(=O)O[C@@]65C[C@@]4(O)CC[C@@]32C)OC1=O` [KADCOCCILACTONE A], the concentration for half-maximal inhibition (IC50) is more than 100 µg/mL in the assay with K562 [1]; more than 100 µg/mL in the assay on K562 [2]; 36.4 µg/mL (≈ 70.5 µM) with Bel-7402 [3]; 36.4 µg/mL (≈ 70.5 µM) with Bel-7402 [4]; more than 100 µg/mL with A549 [6]. For the same compound, the IC in the assay on A549 [5] is more than 100 µg/mL.
`CC1=C[C@@H]([C@@H](O)[C@@H](C)[C@]23CC[C@@]4(CO2)[C@@H]2CC[C@H]5C(C)(C)O[C@@H]6CC(=O)O[C@@]65C[C@@]2(O)CC[C@@]43C)OC1=O` [KADCOCCILACTONE G]: the half-inhibitory concentration (IC50) in the assay with K562 [1], in the assay with K562 [2], with Bel-7402 [3], in the assay on Bel-7402 [4] and in the assay with A549 [6] was more than 100 µg/mL throughout. Besides, the IC with A549 [5] was more than 100 µg/mL.
Regarding `CC(=O)O[C@@H]1C[C@]2(C)[C@@H]([C@H](C)[C@H]3CC=C(C)C(=O)O3)CC[C@@]2(C)CCC[C@H]2C(C)(C)O[C@@H]3CC(=O)O[C@@]32CC1=O` [KADSUPHILACTONE A], the IC50 with K562 [1] was 50.3 µg/mL (≈ 90 µM); in the assay on K562 [2] it was 50.3 µg/mL (≈ 90 µM); in the assay on Bel-7402 [3] it was more than 100 µg/mL; with Bel-7402 [4], more than 100 µg/mL; in the assay with A549 [6] it was 96.6 µg/mL (≈ 173 µM). In the assay with A549 [5], this compound returned an IC of 96.6 µg/mL.
Turning to `CC(=O)O[C@H]1CC([C@H](C)[C@H](O)[C@@H]2C[C@H](C)C(=O)O2)=C2CC[C@]3(O)C[C@]45OC(=O)C[C@@]4(O)OC(C)(C)[C@@H]5CC[C@H]3[C@]21C` [KADCOCCILACTONE F], the IC50 in the assay on K562 [1], with K562 [2], in the assay with Bel-7402 [3], in the assay with Bel-7402 [4] and in the assay on A549 [6] was more than 100 µg/mL throughout. In the assay on A549 [5], this compound showed an IC of more than 100 µg/mL.
On to `CC1=CC[C@@H]([C@@H](C)[C@@H]2CC[C@@]3(CO)[C@@H]4CC[C@H]5C(C)(C)O[C@@H]6CC(=O)O[C@@]65C[C@@]4(O)CC[C@]23C)OC1=O` [KADCOCCILACTONE C], for which the IC50 was 53.3 µg/mL (≈ 103 µM) with K562 [1]; 53.3 µg/mL (≈ 103 µM) with K562 [2]; more than 100 µg/mL in the assay with Bel-7402 [3]; more than 100 µg/mL with Bel-7402 [4]; more than 100 µg/mL in the assay on A549 [6]. In the assay with A549 [5], this compound yielded an IC of more than 100 µg/mL.
Consider `CC1=CC[C@@H]([C@@H](C)[C@@H]2CC=C3[C@@H]4CC[C@H]5C(C)(C)O[C@@H]6CC(=O)O[C@@]65C[C@@]4(OC=O)CC[C@@]32C)OC1=O` [KADCOCCILACTONE D], for which the IC50 in the assay with K562 [1], with K562 [2], with Bel-7402 [3], with Bel-7402 [4] and in the assay on A549 [6] was more than 100 µg/mL throughout. In addition, the IC in the assay with A549 [5] was more than 100 µg/mL.
Regarding `CC(=O)O[C@H]1C[C@@H]2[C@H](C)[C@@H](C3CC(C)C(=O)O3)O[C@@]23CC[C@]2(O)C[C@]45OC(=O)C[C@H]4OC(C)(C)[C@@H]5C[C@@H](O)[C@H]2[C@@]13C` (stereo partly drawn) [KADCOCCILACTONE I], the IC50 in the assay with K562 [1], with K562 [2], with Bel-7402 [3], in the assay on Bel-7402 [4] and with A549 [6] was more than 100 µg/mL throughout. Also, in the assay with A549 [5], the IC is more than 100 µg/mL.
`CC1=CC([C@H]2O[C@@]34[C@H](C[C@@H]5O[C@@]53[C@@H]3[C@H](O)C[C@H]5C(C)(C)O[C@@H]6CC(=O)O[C@@]65C[C@@]3(O)C[C@@H]4O)[C@@H]2C)OC1=O` (stereo partly drawn) [KADCOCCILACTONE J]: the 50% inhibitory concentration (IC50) with K562 [1], in the assay on K562 [2], with Bel-7402 [3], in the assay on Bel-7402 [4] and in the assay on A549 [6] was more than 100 µg/mL throughout. This compound also came in with an IC with A549 [5] of more than 100 µg/mL.
With `CC(=O)O[C@@H]1C[C@H]2C(C)(C)O[C@@H]3CC(=O)O[C@@]32C[C@@]2(O)CC[C@]34O[C@H](C5CC(C)C(=O)O5)[C@@H](C)[C@H]3C[C@H](O)[C@]4(C)[C@H]12` (stereo partly drawn) [KADCOCCILACTONE H], the IC50 in the assay on K562 [1], with K562 [2], in the assay with Bel-7402 [3], in the assay on Bel-7402 [4] and in the assay on A549 [6] was more than 100 µg/mL in each case. In the assay on A549 [5], the IC was more than 100 µg/mL.
As for `CC1=C[C@H]([C@H](O)[C@H](C)[C@@H]2C[C@H]3O[C@]34[C@@H]3CC[C@@H]5C(C)(C)O[C@H]6CC(=O)O[C@]65C[C@]3(O)CC[C@@]24C)OC1=O` [MICRANDILACTONE B], the half-maximal inhibitory concentration (IC50) in the assay on K562 [1], in the assay on K562 [2], in the assay with Bel-7402 [3], in the assay on Bel-7402 [4] and with A549 [6] was more than 100 µg/mL each time. This compound gave an IC in the assay with A549 [5] of more than 100 µg/mL.
For the compound `CC1=C[C@@H]([C@@H](O)[C@@H](C)[C@H]2CC=C3[C@@H]4CC[C@H]5C(C)(C)O[C@@H]6CC(=O)O[C@@]65C[C@@]4(O)CC[C@@]32C)OC1=O` [KADCOCCILACTONE E], the IC50 in the assay with K562 [1], with K562 [2], with Bel-7402 [3], with Bel-7402 [4] and with A549 [6] was more than 100 µg/mL throughout. The compound further returned an IC in the assay on A549 [5] of more than 100 µg/mL.
Take `COc1cccc2c1C(=O)c1c(O)c3c(c(O)c1C2=O)C[C@@](O)(C(=O)CO)C[C@@H]3O[C@H]1C[C@H](N)[C@H](O)[C@H](C)O1` [DOXORUBICIN]: the half-inhibitory concentration (IC50) in the assay on K562 [1] amounted to 0.011 µg/mL (≈ 0.0202 µM); in the assay with K562 [2], 0.011 µg/mL (≈ 0.0202 µM); in the assay with Bel-7402 [3], 0.01 µg/mL (≈ 0.0184 µM); with Bel-7402 [4] it was 0.01 µg/mL (≈ 0.0184 µM); with A549 [6], 0.025 µg/mL (≈ 0.046 µM). Further, the IC in the assay with A549 [5] was determined as 0.025 µg/mL.

For orientation: IC50 means the concentration at which inhibition is half-maximal. A high value points to lower potency.
